{"data": "Measured values collected from several papers", "target": "Dual specificity protein kinase TTK (TTK, Homo sapiens, UniProt P33981)", "One construct used (P33981 1-857)": "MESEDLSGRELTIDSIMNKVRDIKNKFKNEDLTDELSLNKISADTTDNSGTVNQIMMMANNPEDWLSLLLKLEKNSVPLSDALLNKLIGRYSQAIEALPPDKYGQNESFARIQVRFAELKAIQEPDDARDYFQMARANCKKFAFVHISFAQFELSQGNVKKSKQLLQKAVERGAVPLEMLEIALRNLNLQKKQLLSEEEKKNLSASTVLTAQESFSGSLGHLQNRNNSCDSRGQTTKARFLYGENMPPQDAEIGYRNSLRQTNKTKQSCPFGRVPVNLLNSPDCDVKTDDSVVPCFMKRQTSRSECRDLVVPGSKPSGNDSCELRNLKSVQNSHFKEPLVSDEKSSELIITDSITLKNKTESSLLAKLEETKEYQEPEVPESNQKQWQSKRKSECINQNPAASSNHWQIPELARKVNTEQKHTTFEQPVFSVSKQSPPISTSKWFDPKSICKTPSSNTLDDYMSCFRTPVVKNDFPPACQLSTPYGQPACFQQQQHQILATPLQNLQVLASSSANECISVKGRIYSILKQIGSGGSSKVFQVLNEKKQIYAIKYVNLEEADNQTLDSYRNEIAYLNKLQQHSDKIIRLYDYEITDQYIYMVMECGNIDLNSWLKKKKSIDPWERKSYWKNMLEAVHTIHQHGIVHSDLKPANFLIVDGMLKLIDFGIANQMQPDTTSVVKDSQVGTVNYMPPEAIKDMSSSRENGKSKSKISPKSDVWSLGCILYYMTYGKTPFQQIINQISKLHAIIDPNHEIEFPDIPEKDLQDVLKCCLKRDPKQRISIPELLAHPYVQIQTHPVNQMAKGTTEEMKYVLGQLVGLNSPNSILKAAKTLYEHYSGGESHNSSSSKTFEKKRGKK", "note": "Compare with care: the assays were run in different laboratories."}
{"SMILES": "COc1cnc(Nc2cccc(S(N)(=O)=O)c2)nc1N1CCN(c2ccccc2)CC1", "observed": "binding", "method": "competition with immobilised ligand", "tested at": "1 µM", "remaining binding [%]": 83}
{"SMILES": "O=C(Nc1c[nH]nc1C(=O)NC1CCNCC1)c1cc(F)cc(F)c1", "observed": "binding", "method": "competition with immobilised ligand", "tested at": "1 µM", "remaining binding [%]": 100}
{"SMILES": "CCOC(=O)c1cc2cc(-c3cc(C(=O)NCc4ccc(C(=O)O)cc4)nn3C)ccc2[nH]1", "observed": "cell-free assay", "method": "competition with immobilised ligand", "tested at": "0.1 µM", "remaining binding [%]": 93}
{"SMILES": "N[C@@H]1CCN(c2nccc(-c3cnn4ncccc34)n2)C1", "observed": "binding", "tested at": "1 µM", "remaining binding [%]": 100}
{"SMILES": "CCN1CCN(Cc2ccc(C(=O)Nc3ccc(C)c(Oc4ccc5c(c4)CC(=O)N5)c3)cc2C(F)(F)F)CC1", "observed": "binding", "method": "competition with immobilised ligand", "tested at": "1 µM", "remaining binding [%]": 100}
{"SMILES": "CO[C@@H](C)c1c(Nc2ccc([C@@H](N(C)C(=O)C3CCS(=O)(=O)CC3)C(F)(F)F)cc2)cnc2cc(Cl)nn12", "observed": "cell-free assay", "method": "competition with immobilised ligand", "tested at": "1 µM", "remaining binding [%]": 100}
{"SMILES": "Cc1cnn2ncc(-c3ccnc(N(C)C)n3)c2c1", "observed": "binding", "tested at": "1 µM", "remaining binding [%]": 100}
{"SMILES": "Cc1cnc(Nc2ccc(C(=O)N3CCC(N4CCCC4)CC3)cc2)nc1-c1cc2ccccc2s1", "observed": "binding", "method": "competition with immobilised ligand", "tested at": "1 µM", "remaining binding [%]": 26}
{"SMILES": "CC1=C(C#N)C(c2ccc3c(c2)c(NC(=O)c2ccccc2C)nn3C)C(C#N)=C(C)N1", "observed": "cell-free assay", "method": "competition with immobilised ligand", "tested at": "1 µM", "remaining binding [%]": 82}
{"SMILES": "CN(CCCC(F)(F)F)c1nccc(-c2cnn3ncccc23)n1", "observed": "binding", "tested at": "1 µM", "remaining binding [%]": 64}
{"SMILES": "O=C(NCCCN1CCOCC1)c1ccc(Nc2ncc(Cl)c(-c3ccc(Cl)s3)n2)cc1", "observed": "binding", "method": "competition with immobilised ligand", "tested at": "1 µM", "remaining binding [%]": 58}
{"SMILES": "FC(F)(F)Oc1cccc(-c2cnc3ccc(-c4ccncc4)nn23)c1", "observed": "binding", "method": "competition with immobilised ligand", "tested at": "5 µM", "remaining binding [%]": 53}
{"SMILES": "O=C(c1ccc(Nc2ncc(Cl)c(-c3ccc(Cl)s3)n2)cc1)N1CCC(N2CCCC2)CC1", "observed": "binding", "method": "competition with immobilised ligand", "tested at": "1 µM", "remaining binding [%]": 26}
{"SMILES": "CNC(=O)Nc1ccc2c(c1)CC[C@@]21OC(=O)N(CC(=O)N(Cc2ccc(F)cc2)[C@@H](C)C(F)(F)F)C1=O", "observed": "cell-free assay", "method": "competition with immobilised ligand", "tested at": "1 µM", "remaining binding [%]": 100}
{"SMILES": "CN(C)c1nccc(-c2cnc3ncccn23)n1", "observed": "binding", "tested at": "1 µM", "remaining binding [%]": 74}
{"SMILES": "COc1ccc2c(c1)O[C@H](c1ccc(OC)c(OC)c1)C[C@@H]2NC(=O)C1(c2ccc3c(c2)OC(F)(F)O3)CC1", "observed": "cell-free assay", "method": "competition with immobilised ligand", "tested at": "1 µM", "remaining binding [%]": 100}
{"SMILES": "C[C@@H]1CCN(c2nccc(-c3cnn4ncccc34)n2)C1", "observed": "binding", "tested at": "1 µM", "remaining binding [%]": 46}
{"SMILES": "CCCCN(CCCC)C(=O)CN1C[C@H](c2cc(OC)c3c(c2)OCO3)[C@@H](C(=O)O)[C@@H]1CC(C)(C)CCC", "observed": "cell-free assay", "method": "competition with immobilised ligand", "tested at": "1 µM", "remaining binding [%]": 100}
{"SMILES": "CN(c1nccc(-c2cnn3ncccc23)n1)C1CC1", "observed": "binding", "tested at": "1 µM", "remaining binding [%]": 69}
{"SMILES": "COc1cnc(Nc2cccc(S(N)(=O)=O)c2)nc1N1CCN(c2ccccc2)C(=O)C1", "observed": "binding", "method": "competition with immobilised ligand", "tested at": "1 µM", "remaining binding [%]": 77}
